Format in all cases: functional, cell-based
Test [1] relates to MCF7. Kind of test: Cytotoxicity against human MCF7 cells at up to 100 uM after 48 hrs by MTT assay. In outline: (§1)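 Cells seeded at 2.0×10^4 per well in 96-well plates, exposed to a range of test concentrations for 48 h. Medium then replaced with fresh medium containing MTT at 100 µg/mL for 2–3 h. Formazan dissolved in DMSO, OD read at 540 nm with 620 nm reference. Viability taken as treated vs untreated absorbance. IC50 in µM, mean of three separate experiments. Highest concentration tested 100 µM.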
Background: Formazan colour is commonly taken as a measure of viable cells.

A further test deals with SK-N-SH. Kind of test: Cytotoxicity against human SK-N-SH cells after 48 hrs by MTT assay. In outline: as §1
Another test has as its system DU-145. Kind of test: Cytotoxicity against human DU145 cells after 48 hrs by MTT assay. Conditions: DU-145, 48 h. In outline: as §1
A further test concerns HepG2. Put plainly: Cytotoxicity against human HepG2 cells after 48 hrs by MTT assay. Conditions: HepG2, 48 h. In outline:
as §1

A further test deals with A549. Kind of test: Cytotoxicity against human A549 cells after 48 hrs by MTT assay. Conditions: A549, 48 h. In outline:
as §1

Test [2] concerns MCF7. Put plainly: Cytotoxicity against human MCF7 cells after 48 hrs by MTT assay. Conditions: MCF7, 48 h. In outline:
as §1

The structures appear in SMILES notation. Calls of active or inactive are those of the source. The calls are words filed in the database; no cut-off is given here.

What is called IC50 is the concentration that gives 50% inhibition.

Regarding `Cn1cc(C2(c3cn(C)c4ccccc34)C(=O)Nc3ccccc32)c2ccccc21`, in the test with MCF7 [1], the result was inactive. Further, the half-maximal inhibitory concentration (IC50) worked out at 5.1 µM in the test on SK-N-SH, 5.6 µM in the test on DU-145, 12 µM in the test on HepG2 and 10.1 µM in the test with A549.
For `COc1ccc2[nH]cc(C3(c4c[nH]c5ccc(OC)cc45)C(=O)Nc4ccccc43)c2c1`, the IC50 in the test with MCF7 [2] was determined as 33.6 µM; in the test on SK-N-SH, 3.9 µM; with DU-145, 2.2 µM; in the test on HepG2, 30.2 µM; with A549, 11.2 µM.
The corresponding values for `O=C1Nc2ccc(F)cc2C1(c1c[nH]c2ccccc12)c1c[nH]c2ccccc12` are 23.6 µM, 67.3 µM, 12.8 µM, 6.6 µM and 12.7 µM.
Taken in the same sequence, the figures for `O=C1Nc2ccccc2C1(c1c[nH]c2ccccc12)c1c[nH]c2ccccc12` were 49.8 µM, 11.3 µM, 8.7 µM, 20.4 µM and 8.6 µM.
For `COc1ccc2c(C3(c4c[nH]c5cc(OC)ccc45)C(=O)Nc4ccc(F)cc43)c[nH]c2c1`, the concentration for half-maximal inhibition (IC50) in the test on MCF7 [2] stood at 12 µM; in the test on SK-N-SH, 4.1 µM; in the test with DU-145 it was 13.1 µM; with HepG2 it was 16 µM; in the test with A549 it was 14.4 µM.
On to `O=C1Nc2ccccc2C1(c1c[nH]c2ccc(Cl)cc12)c1c[nH]c2ccc(Cl)cc12`, for which, in the test on MCF7 [1], the outcome was inactive. Besides, the IC50 with SK-N-SH was 9.4 µM; in the test with DU-145, 8.1 µM; in the test on HepG2, 14.6 µM; in the test with A549, 8.3 µM.
The corresponding values for `O=C1Nc2ccccc2C1(c1c[nH]c2ccc([N+](=O)[O-])cc12)c1c[nH]c2ccc([N+](=O)[O-])cc12` are “inactive”, 11.8 µM, 8 µM, 23.4 µM and 10.3 µM.
The corresponding values for `O=C1Nc2ccc(F)cc2C1(c1c[nH]c2ccc([N+](=O)[O-])cc12)c1c[nH]c2ccc([N+](=O)[O-])cc12` are “inactive”, 6.8 µM, 7.5 µM, 23.8 µM and 7.7 µM.
Take `COc1ccc2c(C3(c4c[nH]c5cc(OC)ccc45)C(=O)Nc4ccccc43)c[nH]c2c1`: the half-maximal inhibitory concentration (IC50) came to 45.4 µM in the test with MCF7 [2]; 13.6 µM in the test with SK-N-SH; 1.2 µM with DU-145; 12 µM with HepG2; 7.8 µM with A549.
The corresponding values for `Cn1cc(C2(c3cn(C)c4ccccc34)C(=O)Nc3ccc(F)cc32)c2ccccc21` are 9.2 µM, 6.5 µM, 11 µM, 13 µM and 17.5 µM.
As for `O=C1Nc2ccc(F)cc2C1(c1c[nH]c2ccc(Br)cc12)c1c[nH]c2ccc(Br)cc12`, the IC50 in the test on MCF7 [2] is 12.8 µM; with SK-N-SH, 2.8 µM; in the test with DU-145, 16.3 µM; with HepG2, 12.8 µM; with A549, 10.3 µM.
Consider `COc1ccc2[nH]cc(C3(c4c[nH]c5ccc(OC)cc45)C(=O)Nc4ccc(F)cc43)c2c1`, for which the result with MCF7 [1] was inactive. For the same compound, the half-maximal inhibitory concentration (IC50) in the test on SK-N-SH was 7 µM; in the test with DU-145 it was 3.6 µM; with HepG2, 36.6 µM; with A549, 10.6 µM.
Consider `COc1cccc2[nH]cc(C3(c4c[nH]c5cccc(OC)c45)C(=O)Nc4ccccc43)c12`, for which the concentration for half-maximal inhibition (IC50) in the test with MCF7 [2] came out at 14.1 µM; in the test on SK-N-SH, 4.7 µM; with DU-145, 5 µM; with HepG2 it was 9 µM; in the test with A549, 15.3 µM.
The corresponding values for `O=C1Nc2ccc(F)cc2C1(c1c[nH]c2ccc(Cl)cc12)c1c[nH]c2ccc(Cl)cc12` are 24.8 µM, 8.5 µM, 19.6 µM, 16.6 µM and 12.1 µM.
Taken in the same sequence, the figures for `O=C1Nc2ccccc2C1(c1c[nH]c2ccc(Br)cc12)c1c[nH]c2ccc(Br)cc12` were 46.8 µM, 13.2 µM, 3.6 µM, 15.8 µM and 8 µM.
The corresponding values for `COc1cccc2[nH]cc(C3(c4c[nH]c5cccc(OC)c45)C(=O)Nc4ccc(F)cc43)c12` are 7.5 µM, 12.1 µM, 9.4 µM, 18 µM and 7.8 µM.

These data come from ChEMBL document CHEMBL1221269, “Synthesis of 3,3-diindolyl oxyindoles efficiently catalysed by FeCl3 and their in vitro evaluation for anticancer activity” (Bioorg Med Chem Lett, 2010).
